Measurements from different studies.
Compare with care: the assays were run in different laboratories.
Target: Mitogen-activated protein kinase 9 (MAPK9, Homo sapiens, UniProt P45984)

SMILES | assay | setting | measurement | value
C=CC(=O)N1CCC[C@@H](n2nc(-c3ccc(Oc4ccccc4)cc3)c3c(N)ncnc32)C1 | enzyme activity, inhibitor | 1 µM | inhibition | 21%
C1=C/COCc2cc(ccc2OCCN2CCCC2)Nc2nccc(n2)-c2cccc(c2)COC/1 | cell-free assay | 0.1 µM | remaining signal | 47%
Cc1ccc(NC(=O)c2ccnc(C(F)(F)F)c2)cc1-c1cc(OCCO)nc(N2CCOCC2)c1 | binding, competition with immobilised ligand | 1 µM | remaining binding | 83%
CCCCC(=O)Nc1ccc(-c2ccc3ncn(CCC)c(=O)c3c2)cn1 | binding, competition with immobilised ligand | 0.5 µM | remaining binding | 68%
COc1ccc2oc(-c3ccc4nc(N)oc4c3)c/c(=N\c3ccccc3NC(=O)CCN)c2c1 | binding | 1 µM | remaining binding | 98%
C[C@H]1CC[C@H](n2c3cnccc3c3cnc(Nc4ccc5c(n4)CCN(C(=O)CO)C5)nc32)CC1 | binding, competition with immobilised ligand | 1 µM | remaining binding | 2.6%
C=CC(=O)N1CCC([C@@H]2CCNc3c(C(N)=O)c(-c4ccc(Oc5ccccc5)cc4)nn32)CC1 | enzyme activity, inhibitor | 1 µM | inhibition | 0%
N#Cc1ccc(NC(=O)Nc2ccccc2)cc1 | cell-free assay, competition with immobilised ligand | 25 µM | remaining binding | 100%
C#Cc1cnc(Nc2ccnc(CO)c2)nc1Nc1ccccc1S(C)(=O)=NC#N (stereo not drawn) | cell-free assay | 1 µM | remaining signal | 58%
